# Source: PubChem BioAssay (several laboratories)
# Calb FLC: C. albicans growth inhibition with fluconazole, primary screen, CaCi-2 strain, Alamar Blue fluorescence; growth inhibition, % (test concentration not listed); actives 0.57% (n = 300,000); C. albicans CaCi-2 (fluconazole-resistant clinical isolate) + fluconazole, 48 h;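 active = growth inhibition above about 58% in most replicates, limit read from the data, passing the limit was not always enough; inconclusive = exactly half the replicates above a set limit; inactive = most replicates below a set limit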;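 also: all wells also contain fluconazole at 8 µg/ml as a sub-toxic cotreatment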
# MIN6 prolif: inducers of MIN6 beta-cell proliferation, primary screen, ATP luminescence, uHTS | MIN6 cells proliferation, ATPlite luminescence, 48 h; cells starved in 0.2% serum; 100% = growth in 10% serum | proliferation, % at 10 µM | actives 0.29% (n = 330,000) | AID 2380, 2010;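 active = compounds whose signal lies at least 3.5 SD above the mean of all wells on their plate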
# Insulin prom up: insulin promoter activators in MIN6 cells, imaging, high-content screening, mouse beta cells | actives 0.3% (n = 190,000) | AID 1625, 2009 | MIN6 insulin promoter-GFP reporter; active compounds read high | z-score at 5 µM;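 active = z-score above 3 at 5 µM with at least 500 cells counted in the well; inconclusive = wells under 500 cells, flagged as cytotoxic or low count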
# HTR2A ag: mouse Htr2a agonists via beta-arrestin recruitment, primary screen, cell-based, luminescence | AID 624169, 2012 | CHO-K1 mHTR2A beta-arrestin complementation; percent of 30 µM serotonin response | 5-hydroxytryptamine receptor 2A (Mus musculus), P35363 | activation, % at 7.6 µM | actives 0.66% (n = 360,000);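 active = activation above a run cutoff, the mean activation of all tested compounds plus 3 SD, cut at about 14% in these data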
# Target sequence (P35363 whole entry, looked up): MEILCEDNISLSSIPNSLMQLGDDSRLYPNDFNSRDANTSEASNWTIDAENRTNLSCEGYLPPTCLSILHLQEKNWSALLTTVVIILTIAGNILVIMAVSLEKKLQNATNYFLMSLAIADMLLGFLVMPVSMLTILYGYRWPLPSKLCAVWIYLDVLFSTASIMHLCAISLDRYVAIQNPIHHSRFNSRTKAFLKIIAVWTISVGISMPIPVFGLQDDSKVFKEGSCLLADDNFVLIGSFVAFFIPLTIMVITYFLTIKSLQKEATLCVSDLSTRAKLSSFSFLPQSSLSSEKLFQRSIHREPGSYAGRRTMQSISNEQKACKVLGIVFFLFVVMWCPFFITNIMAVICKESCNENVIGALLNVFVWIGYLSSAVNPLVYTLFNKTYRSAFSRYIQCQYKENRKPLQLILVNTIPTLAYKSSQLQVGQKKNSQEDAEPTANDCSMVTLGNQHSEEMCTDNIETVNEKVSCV
# SR-BI DiI inh: inhibitors of SR-BI mediated HDL lipid uptake, primary screen, ldlA[mSR-BI] cells, fluorescence, single point; Scavenger receptor class B member 1 (Mus musculus), Q61009; ldlA[mSR-BI] CHO cells, DiI-HDL uptake fluorescence, 3 h; inhibition, % at 12.5 µM; actives 0.96% (n = 320,000); AID 488896, 2010;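 active = mean replicate inhibition of at least 70% and a set share of replicates each scoring 70 or more; inconclusive = meets just one of the two criteria; inactive = fails both criteria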
# SR-BI DiI-HDL act: activators of SR-BI mediated DiI-HDL uptake, primary screen, ldlA[mSR-BI] CHO cells, DiI fluorescence. 3 h; 100 = double the neutral-control signal. activation, % at 12.5 µM. actives 0.096% (n = 320,000);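 active = mean replicate activation of at least 60% and every replicate at or above 60%; inconclusive = mean or all-replicate condition met, but not both; inactive = mean below 60% and not all replicates reaching 60%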
#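 Assay system: LDL receptor-deficient CHO ldlA cells overexpressing murine SR-BI / Medium: BSA-supplemented, HEPES-buffered Ham's F12, pH 7.4 / Probe or stimulus: DiI-labelled HDL at 10 µg/mL final / Timing: compound with DiI-HDL co-incubation, 3 h at 37 °C / Technique: bottom-read cell fluorescence after medium removal, ex 550/em 595 nm / Measure: HDL uptake via cellular fluorescence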
# Hits are given with their value; 0 = inactive; ? = inconclusive; - = no result given; ! = not active in a repeat. A selection: hits, their analogues and other compounds. The true share with any hit is near 2.4%.
SMILES,Calb FLC,MIN6 prolif,Insulin prom up,HTR2A ag,SR-BI DiI inh,SR-BI DiI-HDL act
COc1ccc(NC(=O)c2ccccc2[N+](=O)[O-])cc1,0,0,0,0,0,0
CCc1ccccc1NC(=S)N1CCCCCC1,117,0,-,0,0,0
COc1cc(C(=O)Nc2nnc(C3CC3)s2)ccc1OCc1c(C)noc1C,0,0,0,0,88,0
CCOC(=O)C1(C)CCCCCN1C(=O)c1ccc(SC(F)(F)F)cc1 (configuration not stated),-,-,-,0,-,-
c1ccc(Nc2nc(-c3cccs3)cs2)nc1,0,0,-,0,0,0
C/C(CC(=O)Nc1cc(C)ccn1)=N\NC(=O)c1cccc(C)c1O,94,0,-,0,-,-
O=C(COc1ccc([N+](=O)[O-])cc1)NNC(=S)NC(=O)c1ccc(Br)cc1,95,0,0,0,0,0
COc1ccc(S(=O)(=O)N2CCCCC2)cc1NC(=O)c1cccc(S(=O)(=O)N2CC(C)OC(C)C2)c1 (configuration not stated),-,-,-,0,0,0
Cc1ccc(C2CC2C(=O)NNC(=S)Nc2cccc(Cl)c2)cc1 (configuration not stated),111.9,0,-,0,0,0
Cc1ccc(NC(=O)c2ccc(OCc3c(C)noc3C)cc2)cc1C,-,0,-,0,89,0
CC1(C)Cc2c(ccc3ccccc23)C(c2cc3ccccc3oc2=O)=N1,0,0,4.2,0,0,0
Cc1ccc(Cc2c(-c3ccc(F)cc3)nc3cc(C)ccn23)cc1,-,-,-,0,-,-
Cc1ccc(SCCC(=O)N/N=C/c2ccccc2O)cc1,92,0,0,0,0,0
COCCNc1nc(Nc2ccc(C(=O)OC)cc2)c2sccc2n1,-,-,-,0,-,-
CCCCn1nnnc1C(c1cc2ccccc2o1)N(CCN(C)C)Cc1ccccc1 (configuration not stated),-,-,-,0,-,-
CCc1ccc(NC(=O)c2cc(C(C)C)on2)cc1,0,0,3.4,0,0,0
CCCC(=O)NC(=S)NNC(=O)c1ccc([N+](=O)[O-])cc1,76,0,0,0,0,0
CCOc1cc(/C=N/NC(=O)c2ccc(-c3csc(Nc4ccc(C)cc4)n3)cc2)ccc1OCC(=O)O,-,-,0,0,?,0
Cc1onc(-c2ccccc2)c1C(=O)NCCCc1ccccc1,-,0,-,0,0,0
CCCCOn1c(C)c(C(C)=O)c2c3no[n+]([O-])c3ccc21,0,0,0,0,78,0
Cn1nnc2cc(C(=O)NC(C)(C)C)ccc21,0,0,0,0,0,0
COc1ccc(C(=O)NC(=S)NNC(=O)c2ccccc2O)cc1,0,0,-,0,89,0
CC1(C)Cc2ccccc2C(N/N=C/c2ccc([N+](=O)[O-])cc2)=N1,75,0,0,0,0,0
COc1ccc(CCC(=O)Nc2cc([N+](=O)[O-])ccc2OC)cc1,?,0,0,0,74,0
Cc1cc(C)nc(/N=C(\N)Nc2ccccc2-c2ccccc2)n1,0,0,0,0,0,0
SMILES,Calb FLC,MIN6 prolif,Insulin prom up,HTR2A ag,SR-BI DiI inh,SR-BI DiI-HDL act
CNC(=O)COC(=O)/C=C/c1cn(-c2ccccc2)nc1-c1ccc2c(c1)OCCO2,0,0,0,0,0,0
COc1ccccc1CNC(=O)C[C@@H]1CC[C@H]2[C@@H](COC[C@H](O)CN2Cc2ccccc2)O1,-,-,-,0,-,-
c1ccc(-c2ccc(CN3CCN(c4ncccn4)CC3)cc2)cc1,0,0,0,16.1,0,0
Cc1cc(=O)[nH]c(NN=Cc2cc(Br)ccc2O)n1,-,-,-,0,97,0
Cc1scc(C(=O)N/N=C/c2ccc(Cl)s2)c1C,0,0,0,0,0,0
COc1ccc(C(=O)NC(=S)NNC(=O)c2cnccn2)cc1,118.4,0,0,0,0,0
Cc1cccc2c(N=Nc3ccc(S(=O)(=O)Nc4ccc(Cl)cc4)cc3[N+](=O)[O-])c(O)[nH]c12,0,0,0,0,97,0
CC(C)OC(=O)Nc1ccc2c(c1)N(C(=O)CCN1CCOCC1)c1ccccc1CC2,0,0,-,0,0,62.7
COC(=O)c1cnn2c(C(F)(F)F)cc(-c3ccc(F)cc3)nc12,0,0,4.23,0,0,0
O=C(O)C1Nc2c(O)cc(Cl)c([N+](=O)[O-])c2C2C=CCC12 (configuration not stated),0,0,0,0,83.4,0
CN=C1SC(CC(=O)Nc2ccccc2F)C(=O)N1/N=C/c1ccc(O)c(OC)c1 (configuration not stated),0,0,0,0,74,0
COc1ccc(CN2CCc3ccc(NC(=O)CCc4ccccc4OC)cc3C2)c(O)c1,0,0,-,0,71.7,0
Cc1ccc(NC(=O)CN(C)C(=O)Cc2c[nH]c3ccccc23)cc1,-,0,-,0,0,0
CC(=O)c1ccc(S(=O)(=O)N(C)CCCC(=O)NCc2ccc3c(c2)OCO3)cc1,-,0,-,0,0,0
COc1ccc(NC(=O)/C(C#N)=C/c2c(C)nn(-c3ccc(F)cc3)c2Cl)cc1Cl,0,0,0,0,71.4,0
CCOc1ccccc1C=NNC(=O)c1cccc2ccccc12,-,-,-,0,0,0
Cc1ncc(CO)c(/C=N/NC(=O)c2cc3c(s2)CCCC3)c1O,0,0,0,0,104,0
CCOC(=O)c1csc(NC(=O)c2ccc(OC)c(OC)c2)n1,0,0,0,0,77,0
COc1ccc(C(=O)NC(=S)Nc2ccc(N3CCCC3)cc2)cc1,0,0,0,0,0,0
COc1ccc(CNC(=O)CN(C(=O)c2csnn2)c2cccc3c2CCCC3)cc1,0,0,-,0,76,0
CCc1nnc(NC(=O)CN2CCN(c3nc(-c4ccccc4)cs3)CC2)s1,89.8,0,-,0,0,0
Cc1c(-c2ccccc2)c(-c2ccc(OCCN(C)C)cc2)n2ccccc12,-,-,-,0,0,0
CCOc1ccc2c(c1)-c1c(ssc1=S)C(C)(C)N2C,0,0,0,0,89.1,0
CCOc1c2ccc(C(=O)NC3CCCc4ccccc43)cc2nn1C (configuration not stated),0,0,0,0,0,0
